This passage reports IC50 and inhibition results from ChEMBL document CHEMBL4196223 (J Med Chem, 2018).

What all share (format): cell-based
Assay [1] concerns the target Neuronal acetylcholine receptor; alpha3/beta4 (Rattus norvegicus, UniProt P04757+P12392). Put plainly: Antagonist activity at rat alpha3beta4 nACHR expressed in Xenopus laevis oocytes assessed as inhibition of acetyl choline-induced membrane currents pre-incubated for 5 mins prior to acetyl choline pulse at -70 mV potential by two-electrode voltage clamp assay. A digest of the protocol:
(§1)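 Rat subunit cRNAs (equimolar, ≥10 ng each) were expressed in oocytes held at 17 °C in ND96 and clamped at -70 mV 2-5 days after injection. Perfusate was ND96 with 0.1 mg/mL BSA and 1 µM atropine. After 5 min toxin exposure, 100 µM ACh was applied for 1 s/min. % response was fitted to a Hill equation for IC50 and nH, at room temperature, n=3-6.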
On the technique in general: Two-electrode voltage clamp holds a large cell at a set potential and records current.

The target in assay [2] is Nicotinic acetylcholine receptor alpha6/alpha3/beta4 (Rattus norvegicus, UniProt P04757+P12392+P43143). The experiment in a line: Antagonist activity at rat alpha6/alpha3beta4 nAChR nACHR expressed in Xenopus laevis oocytes assessed as inhibition of acetyl choline-induced membrane currents pre-incubated for 5 mins prior to acetyl choline pulse at -70 mV potential by two-electrode voltage clamp assay. A digest of the protocol:
as §1

For assay [3], the target named is Neuronal acetylcholine receptor subunit alpha-7 (Rattus norvegicus, UniProt Q05941). Put plainly: Antagonist activity at rat alpha7 nACHR expressed in Xenopus laevis oocytes assessed as inhibition of acetyl choline-induced membrane currents pre-incubated for 5 mins prior to acetyl choline pulse at -70 mV potential by two-electrode voltage clamp assay.
Chain of Neuronal acetylcholine receptor subunit alpha-7 (Q05941 whole entry): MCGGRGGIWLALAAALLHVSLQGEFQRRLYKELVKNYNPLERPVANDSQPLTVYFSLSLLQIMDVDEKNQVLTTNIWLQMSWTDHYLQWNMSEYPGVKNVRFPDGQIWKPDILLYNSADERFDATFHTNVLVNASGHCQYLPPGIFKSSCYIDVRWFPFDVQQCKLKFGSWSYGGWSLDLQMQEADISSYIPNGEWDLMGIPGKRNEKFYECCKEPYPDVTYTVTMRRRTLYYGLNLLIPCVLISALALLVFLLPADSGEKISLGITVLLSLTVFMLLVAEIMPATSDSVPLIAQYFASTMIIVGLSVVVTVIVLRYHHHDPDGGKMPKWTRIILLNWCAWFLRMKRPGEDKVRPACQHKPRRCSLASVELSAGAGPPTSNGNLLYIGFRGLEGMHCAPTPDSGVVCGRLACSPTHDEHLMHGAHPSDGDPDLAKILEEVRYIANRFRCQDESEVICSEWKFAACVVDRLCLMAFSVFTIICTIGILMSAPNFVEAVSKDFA
Assay [4] has as its target Nicotinic acetylcholine receptor alpha9/alpha10 (Rattus norvegicus, UniProt P43144+Q9JLB5). Put plainly: Antagonist activity at rat alpha9alpha10 nACHR expressed in Xenopus laevis oocytes assessed as inhibition of acetyl choline-induced membrane currents pre-incubated for 5 mins prior to acetyl choline pulse at -70 mV potential by two-electrode voltage clamp assay.
The target in assay [5] is Neuronal acetylcholine receptor; alpha3/beta4 (Rattus norvegicus) (UniProt P04757+P12392). The experiment in a line: Antagonist activity at rat alpha3beta4 nACHR expressed in Xenopus laevis oocytes assessed as inhibition of acetyl choline-induced membrane currents at 10 uM pre-incubated for 5 mins prior to acetyl choline pulse at -70 mV potential by two-electrode voltage clamp assay.

Assay [6] has as its target Nicotinic acetylcholine receptor alpha6/alpha3/beta4 (Rattus norvegicus) (UniProt P04757+P12392+P43143). The experiment in a line: Antagonist activity at rat alpha6/alpha3beta4 nAChR nACHR expressed in Xenopus laevis oocytes assessed as inhibition of acetyl choline-induced membrane currents at 10 uM pre-incubated for 5 mins prior to acetyl choline pulse at -70 mV potential by two-electrode voltage clamp assay.

Where a SMILES comes first, the peptide text is derived from it. Bridges are numbered along the chain shown (N, C = ends). Where only a bound is given, the exact number is not on record here.

Chain of Neuronal acetylcholine receptor; alpha3/beta4 (P04757 whole entry): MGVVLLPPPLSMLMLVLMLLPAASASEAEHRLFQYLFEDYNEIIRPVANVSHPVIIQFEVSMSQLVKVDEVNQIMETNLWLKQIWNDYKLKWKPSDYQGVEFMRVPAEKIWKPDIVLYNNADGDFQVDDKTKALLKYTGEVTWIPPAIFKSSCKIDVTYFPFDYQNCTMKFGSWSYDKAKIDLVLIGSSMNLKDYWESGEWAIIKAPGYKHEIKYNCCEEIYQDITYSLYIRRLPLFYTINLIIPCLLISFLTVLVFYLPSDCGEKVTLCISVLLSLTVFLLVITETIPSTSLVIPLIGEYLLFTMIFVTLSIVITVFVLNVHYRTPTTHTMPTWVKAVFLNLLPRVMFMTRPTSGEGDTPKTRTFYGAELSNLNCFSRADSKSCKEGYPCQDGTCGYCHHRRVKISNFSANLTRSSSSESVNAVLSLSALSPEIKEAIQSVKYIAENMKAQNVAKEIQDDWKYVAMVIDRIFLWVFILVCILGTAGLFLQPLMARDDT
Chain of Neuronal acetylcholine receptor; alpha3/beta4 (P12392 whole entry): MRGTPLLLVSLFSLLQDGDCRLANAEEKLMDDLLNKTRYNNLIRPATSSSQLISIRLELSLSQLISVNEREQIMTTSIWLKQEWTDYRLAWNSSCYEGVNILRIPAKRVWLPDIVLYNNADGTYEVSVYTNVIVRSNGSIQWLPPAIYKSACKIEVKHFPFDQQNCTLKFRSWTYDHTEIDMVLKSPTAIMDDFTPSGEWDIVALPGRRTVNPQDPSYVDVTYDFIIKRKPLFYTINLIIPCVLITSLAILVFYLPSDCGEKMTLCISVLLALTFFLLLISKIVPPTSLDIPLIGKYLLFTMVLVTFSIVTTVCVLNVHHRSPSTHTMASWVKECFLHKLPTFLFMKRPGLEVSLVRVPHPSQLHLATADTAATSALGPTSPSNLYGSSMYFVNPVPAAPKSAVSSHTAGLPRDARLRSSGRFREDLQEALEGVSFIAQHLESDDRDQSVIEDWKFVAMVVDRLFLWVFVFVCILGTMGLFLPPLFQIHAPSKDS
Chain of Nicotinic acetylcholine receptor alpha6/alpha3/beta4 (P04757 whole entry): as the sequence (P04757 whole entry) above
Chain of Nicotinic acetylcholine receptor alpha6/alpha3/beta4 (P12392 whole entry): as the sequence (P12392 whole entry) above
Chain of Nicotinic acetylcholine receptor alpha6/alpha3/beta4 (P43143 whole entry): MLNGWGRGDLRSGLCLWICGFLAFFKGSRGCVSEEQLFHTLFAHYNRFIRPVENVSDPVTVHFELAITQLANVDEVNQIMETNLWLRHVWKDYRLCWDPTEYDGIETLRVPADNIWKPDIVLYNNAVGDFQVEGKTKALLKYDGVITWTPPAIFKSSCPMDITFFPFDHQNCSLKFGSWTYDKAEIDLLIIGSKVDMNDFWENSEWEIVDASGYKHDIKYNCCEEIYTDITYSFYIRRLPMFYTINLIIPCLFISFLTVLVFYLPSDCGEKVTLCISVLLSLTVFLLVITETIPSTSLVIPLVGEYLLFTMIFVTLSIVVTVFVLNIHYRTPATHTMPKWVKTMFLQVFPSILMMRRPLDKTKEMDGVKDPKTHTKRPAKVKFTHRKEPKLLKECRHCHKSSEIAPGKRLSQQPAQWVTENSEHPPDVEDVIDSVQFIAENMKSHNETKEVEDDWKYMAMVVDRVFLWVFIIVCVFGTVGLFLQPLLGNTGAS
Chain of Nicotinic acetylcholine receptor alpha9/alpha10 (P43144 whole entry): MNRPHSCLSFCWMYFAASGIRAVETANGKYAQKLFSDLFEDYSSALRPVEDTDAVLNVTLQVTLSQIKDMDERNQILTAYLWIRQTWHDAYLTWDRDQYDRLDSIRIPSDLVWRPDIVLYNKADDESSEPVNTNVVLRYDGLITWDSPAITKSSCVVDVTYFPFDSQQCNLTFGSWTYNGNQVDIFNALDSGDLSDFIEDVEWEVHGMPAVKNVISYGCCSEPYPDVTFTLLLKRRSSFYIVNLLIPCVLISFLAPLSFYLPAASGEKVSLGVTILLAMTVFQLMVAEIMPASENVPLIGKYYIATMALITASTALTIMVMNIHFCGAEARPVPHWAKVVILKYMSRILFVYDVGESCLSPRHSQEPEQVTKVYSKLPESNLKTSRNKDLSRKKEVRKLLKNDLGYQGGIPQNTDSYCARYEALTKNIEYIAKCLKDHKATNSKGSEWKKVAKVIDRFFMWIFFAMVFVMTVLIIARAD
Chain of Nicotinic acetylcholine receptor alpha9/alpha10 (Q9JLB5 whole entry): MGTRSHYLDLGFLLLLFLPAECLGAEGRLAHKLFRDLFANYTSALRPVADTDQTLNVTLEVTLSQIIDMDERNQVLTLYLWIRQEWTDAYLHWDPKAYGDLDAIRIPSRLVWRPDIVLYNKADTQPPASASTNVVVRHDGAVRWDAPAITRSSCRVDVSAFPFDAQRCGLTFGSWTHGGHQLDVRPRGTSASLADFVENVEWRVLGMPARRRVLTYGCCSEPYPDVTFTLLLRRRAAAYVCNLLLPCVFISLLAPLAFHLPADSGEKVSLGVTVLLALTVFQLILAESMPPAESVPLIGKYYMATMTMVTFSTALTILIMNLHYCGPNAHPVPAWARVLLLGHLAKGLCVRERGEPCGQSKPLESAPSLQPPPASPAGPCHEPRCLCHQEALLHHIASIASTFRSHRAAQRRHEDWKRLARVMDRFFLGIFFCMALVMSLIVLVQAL

`CC[C@H](C)[C@@H]1NC(=O)[C@@H]2CCCN2C(=O)[C@H](CO)NC(=O)[C@H](CCSC)NC(=O)[C@H](C)NC(=O)[C@H](Cc2ccccc2)NC(=O)[C@@H]2CSSC[C@H](NC(=O)CN)C(=O)N[C@@H](CSSC[C@@H](C(N)=O)NC1=O)C(=O)N[C@@H](CO)C(=O)N[C@@H](Cc1cnc[nH]1)C(=O)N1CCC[C@H]1C(=O)N[C@@H](C(C)C)C(=O)N2` (H-GCCSHPVCFAMSPIC-NH2; disulfide 2-8, 3-15): the IC50 worked out at 11 nM in assay [1] and 10 nM in assay [2]. As for `CC[C@H](C)[C@@H]1NC(=O)[C@@H]2CCCN2C(=O)[C@H](CO)NC(=O)[C@H](CCSC)NC(=O)[C@H](C)NC(=O)[C@H](CCCCN)NC(=O)[C@@H]2CSSC[C@H](NC(=O)CN)C(=O)N[C@@H](CSSC[C@@H](C(N)=O)NC1=O)C(=O)N[C@@H](CO)C(=O)N[C@@H](Cc1cnc[nH]1)C(=O)N1CCC[C@H]1C(=O)N[C@@H](C(C)C)C(=O)N2` (H-GCCSHPVCKAMSPIC-NH2; disulfide 2-8, 3-15), the IC50 in assay [3] and in assay [4] was above 10000 nM each time. Take `CC[C@H](C)[C@@H]1NC(=O)[C@@H]2CCCN2C(=O)[C@H](CO)NC(=O)[C@H](CCSC)NC(=O)[C@H](C)NC(=O)[C@H](CC(=O)O)NC(=O)[C@@H]2CSSC[C@H](NC(=O)CN)C(=O)N[C@@H](CSSC[C@@H](C(N)=O)NC1=O)C(=O)N[C@@H](CO)C(=O)N[C@@H](Cc1cnc[nH]1)C(=O)N1CCC[C@H]1C(=O)N[C@H](C(C)C)C(=O)N2`: the inhibition in assay [5] and in assay [6] was below 50% throughout. For the compound `CC[C@H](C)[C@@H]1NC(=O)[C@@H]2CCCN2C(=O)[C@H](CO)NC(=O)[C@H](CCSC)NC(=O)[C@H](C)NC(=O)[C@H](CCC(=O)O)NC(=O)[C@@H]2CSSC[C@H](NC(=O)CN)C(=O)N[C@@H](CSSC[C@@H](C(N)=O)NC1=O)C(=O)N[C@@H](CO)C(=O)N[C@@H](Cc1cnc[nH]1)C(=O)N1CCC[C@H]1C(=O)N[C@@H](C(C)C)C(=O)N2` (H-GCCSHPVCEAMSPIC-NH2; disulfide 2-8, 3-15), in assay [6], the inhibition is below 50%. Take `CC[C@H](C)[C@@H]1NC(=O)[C@@H]2CCCN2C(=O)[C@H](CO)NC(=O)[C@H](CCSC)NC(=O)[C@H](C)NC(=O)[C@H](Cc2cnc[nH]2)NC(=O)[C@@H]2CSSC[C@H](NC(=O)CN)C(=O)N[C@@H](CSSC[C@@H](C(N)=O)NC1=O)C(=O)N[C@@H](CO)C(=O)N[C@@H](Cc1cnc[nH]1)C(=O)N1CCC[C@H]1C(=O)N[C@@H](C(C)C)C(=O)N2` (H-GCCSHPVCHAMSPIC-NH2; disulfide 2-8, 3-15): the IC50 in assay [1] was determined as 2 nM; in assay [2], 19 nM.

With `CC[C@H](C)[C@@H]1NC(=O)[C@@H]2CCCN2C(=O)[C@H](CO)NC(=O)[C@H](CCSC)NC(=O)[C@H](C)NC(=O)[C@H](CC(=O)O)NC(=O)[C@@H]2CSSC[C@H](NC(=O)CN)C(=O)N[C@@H](CSSC[C@@H](C(N)=O)NC1=O)C(=O)N[C@@H](CO)C(=O)N[C@@H](Cc1cnc[nH]1)C(=O)N1CCC[C@H]1C(=O)N[C@@H](C(C)C)C(=O)N2`, the inhibition in assay [6] was below 50%.

As usually defined, the IC50 is the midpoint of a concentration-inhibition curve. One may read the inhibition as the drop in the measured response relative to a control, in per cent.
